This is an account of results in ChEMBL document CHEMBL2016456, “Antiangiogenic effect of chamigrane endoperoxides from a Thai mangrove-derived fungus” (J Nat Prod, 2011).

In test [1] the test system is Aorta. Nature of the test: Antiangiogenic activity in Wistar rat aortic ring assessed as complete inhibition of microvessel sprouting at 25 uM after 7 days by phase-contrast microscopy. The class given is functional, tissue-based.
In test [2] the test system is HUVEC. The test can be described thus: Antiproliferative activity against HUVEC after 72 hrs by WST8 assay. The class given is functional, cell-based. The settings on record: Homo sapiens. An outline of the steps: (§1)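 HUVECs at 1.5 × 10^4 cells/mL plated and grown 24 h. Medium then replaced with HuMedia EG2 containing compound or DMSO for 72 h at 37 C, 5% CO2. Proliferation read by WST-8 absorbance at 450 nm.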
(In general: Formazan colour is commonly taken as a measure of viable cells.)

For test [3], the system named is HUVEC. Nature of the test: Antiangiogenic activity in HUVEC assessed as inhibition of tube formation at 25 uM after 12 hrs by light microscopy matrigel based assay. Format: functional. As to conditions: Homo sapiens. An outline of the steps:
(§2)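 HUVECs (passages 3–7) at 1 × 10^5 cells/mL in HuMedia EG2 with compound or DMSO seeded onto solidified Matrigel. Incubated 12 h at 37 C, 5% CO2. Tube formation observed under inverted light microscope at 40× and photographed.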

In test [4] the target is T1, Mitogen-activated protein kinase; ERK1/ERK2 (Homo sapiens) (UniProt P27361+P28482). Nature of the test: Inhibition of VEGF-stimulated ERK1/2 phosphorylation in HUVEC at 2.5 to 10 uM by Western blot analysis. Format: protein assay. The settings on record: TDE = time-dependent effect. The essentials: (§3)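 Confluent HUVECs starved 16 h in RPMI 1640 with 5% FBS. Pretreated 60 min with compound (2.5–10 μM) or vehicle, then stimulated with VEGF 10 ng/mL for 10 min. Lysates (50 μg protein) run on SDS-PAGE under reducing conditions. Blots probed for phospho-Erk1/2 or phospho-Akt and total proteins; chemiluminescence detection.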

Test [5] has as its system Mus musculus. The test can be described thus: Antiangiogenic activity in C57BL/6 mouse assessed as inhibition of bFGF-induced neovascularization at 10 uM, sc after 7 days by matrigel plug assay relative to control. The class given is functional, organism-based. The essentials:
(§4)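 C57BL/6 mice, male, three per group; 0.5 mL Matrigel with bFGF (10 ng/mL) plus compound (10 μM) or DMSO vehicle injected subcutaneously, allowed to form a plug. After 7 days, plugs excised, formaldehyde-fixed, paraffin-embedded, sectioned, H&E stained. Plug hemoglobin quantified by QuantiChrom kit against hemoglobin standard. Means ± SEM; ANOVA with Dunnett or Student's t test.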

The test system of test [6] is HUVEC. Nature of the test: Antiangiogenic activity in HUVEC assessed as inhibition of VEGF-induced endothelial migration after 6 hrs using Diff-Quik staining by modified Boyden chamber based chemotactic migration assay. The settings on record: Homo sapiens. The class given is functional, cell-based. An outline of the steps: (§5)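 Modified Boyden chamber, 8 μm membrane coated with 0.1% gelatin. HUVECs (2.5 × 10^5 cells/mL) in Medium 199 with 0.1% BSA in upper chamber. Lower well held Medium 199, 0.1% BSA, VEGF 10 ng/mL, with or without compound. After 6 h at 37 C, migrated cells methanol-fixed, Diff-Quik stained, counted in three fields at 200×.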

In test [7] the test system is HUVEC. Nature of the test: Antiangiogenic activity in HUVEC assessed as inhibition of VEGF-induced endothelial migration at > 5 uM after 6 hrs using Diff-Quik staining by modified Boyden chamber based chemotactic migration assay. The class given is functional, cell-based. As to conditions: Homo sapiens. An outline of the steps: as §5
Test [8] has as its system HUVEC. The test can be described thus: Antiangiogenic activity in HUVEC assessed as inhibition of tube formation at 2.5 to 10 uM after 12 hrs by light microscopy matrigel based assay. As to conditions: Homo sapiens. Format: functional, cell-based. An outline of the steps:
as §2

Test [9] concerns Aorta. The test can be described thus: Antiangiogenic activity in Wistar rat aortic ring assessed as complete inhibition of microvessel sprouting at 2.5 uM after 7 days by phase-contrast microscopy relative to steperoxide A. Format: functional.
The test system of test [10] is HUVEC. Nature of the test: Inhibition of VEGF-stimulated Akt phosphorylation in HUVEC at 2.5 to 10 uM after 1 hr by Western blot analysis. Format: cell-based. As to conditions: Homo sapiens. An outline of the steps: as §3
For orientation: In western blotting, separated proteins are transferred to a membrane and probed.

In test [11] the target is T1, Mitogen-activated protein kinase; ERK1/ERK2 (Homo sapiens). Nature of the test: Inhibition of VEGF-stimulated ERK1/2 activation in HUVEC after 1 hr by Western blot analysis. The class given is protein assay. The essentials: as §3
Test [12] deals with HUVEC. Nature of the test: Antiproliferative activity against HUVEC at 25 uM after 72 hrs by WST8 assay. Format: functional. The settings on record: Homo sapiens. The essentials:
as §1

Test [13] deals with Mus musculus. Nature of the test: Antiangiogenic activity in C57BL/6 mouse assessed as decrease in hemoglobin level at 10 uM, sc after 7 days using hematoxylin eosin staining by matrigel plug assay relative to control. Format: functional, organism-based. An outline of the steps: as §4
Test [14] relates to HUVEC. The test can be described thus: Antiangiogenic activity in HUVEC assessed as complete inhibition of tube formation at 50 uM after 12 hrs by light microscopy matrigel based assay. The class given is functional, cell-based. The settings on record: Homo sapiens. The essentials: as §2
Test [15] deals with Aorta. Nature of the test: Antiangiogenic activity in Wistar rat aortic ring assessed as complete inhibition of microvessel sprouting at 2.5 uM after 7 days by phase-contrast microscopy. The class given is functional, tissue-based.

Active and inactive are the calls of the source. The rule behind the calls is not given here.

T1 sequence (P27361 whole entry, looked up): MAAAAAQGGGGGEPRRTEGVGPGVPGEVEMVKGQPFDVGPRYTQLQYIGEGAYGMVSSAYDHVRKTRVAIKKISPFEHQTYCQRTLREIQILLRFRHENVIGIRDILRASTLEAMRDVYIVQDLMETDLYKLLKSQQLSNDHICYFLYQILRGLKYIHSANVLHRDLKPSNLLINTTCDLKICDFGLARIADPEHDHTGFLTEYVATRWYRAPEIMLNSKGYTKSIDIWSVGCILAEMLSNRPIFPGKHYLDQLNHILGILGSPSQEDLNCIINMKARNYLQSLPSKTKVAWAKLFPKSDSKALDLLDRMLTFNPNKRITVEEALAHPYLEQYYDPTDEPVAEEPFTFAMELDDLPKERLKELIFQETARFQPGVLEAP
T1 sequence (P28482 whole entry, looked up): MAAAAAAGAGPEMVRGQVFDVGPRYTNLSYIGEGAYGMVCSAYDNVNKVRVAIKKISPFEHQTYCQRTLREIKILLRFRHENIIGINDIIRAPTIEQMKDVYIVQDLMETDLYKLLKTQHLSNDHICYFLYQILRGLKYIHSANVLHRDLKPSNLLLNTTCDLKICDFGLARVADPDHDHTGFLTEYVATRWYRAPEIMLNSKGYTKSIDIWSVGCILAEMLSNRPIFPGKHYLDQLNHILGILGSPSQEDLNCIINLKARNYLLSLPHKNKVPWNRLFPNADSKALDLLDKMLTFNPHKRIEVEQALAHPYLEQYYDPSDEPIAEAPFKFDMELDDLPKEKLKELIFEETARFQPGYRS

For `CC1(C)C=CC(=O)[C@@]2(C)OO[C@@H]3C[C@]12CCC3O` (stereo partly drawn), the result in [1] was Active.

Consider `CC1(C)CCC(=O)[C@@]2(C)OO[C@@H]3C[C@@]12CCC3(O)CO` (stereo partly drawn), for which, in [1], the outcome was inactive.

Take `CC1(C)CCC(=O)[C@@]2(C)OO[C@@H]3C[C@@]12CC[C@H]3O`: in [1], the result was inactive.

For orientation: IC50 means the midpoint of a concentration-inhibition curve. Lower therefore signals greater potency. As usually defined, the inhibition is the relative decrease from the control value, in per cent. With `CC1(C)C=CC(=O)[C@@]2(C)OO[C@@H]3C[C@]12CCC3(O)CO` (stereo partly drawn) [MERULIN C], the Activity result in test [2] and in [6] was “Dose-dependent effect” throughout. The IC50 in [2] was found to be 900 nM. Also, the inhibition at 25 µM was determined as 50% in [3] and 90% in test [12]. For the same compound, the inhibition result in test [4] is “tde”; in [11] it was “Dose-dependent effect”. Also, the outcome in test [5], in test [7], in [13] and in test [15] was Active. The inhibition result in test [8] and in test [10] was “inactive” in each case. Moreover, the “fold change (FC)” value in test [9] came to 10. In test [14], the inhibition entry is “Active”.
